# Laboratory results reported in ChEMBL document CHEMBL2157880, “Synthesis, antimycobacterial and antibacterial activity of ciprofloxacin derivatives containing a N-substituted benzyl moiety” (2012).
# System: Enterococcus faecalis
# Assay: Antibacterial activity against Enterococcus faecalis 10-7 after 18 to 24 hrs by NCCLS method
# Assay type: functional
# Outline: (§1)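 Standard NCCLS (M100-S11) MIC testing against Gram-positive and Gram-negative strains. Plates were incubated at 35 °C for 18–24 h. The MIC was read as the lowest concentration giving complete inhibition of visible bacterial growth.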
row,SMILES,MIC
1,COc1cc(Br)c(CN2CCN(c3cc4c(cc3F)c(=O)c(C(=O)O)cn4C3CC3)CC2)cc1OC,> 128 µg/mL

# System: Escherichia coli
# Assay: Antibacterial activity against Escherichia coli 10-2 after 18 to 24 hrs by NCCLS method
# Assay type: functional
# Outline: as §1
row,SMILES,MIC
1,COc1cc(Br)c(CN2CCN(c3cc4c(cc3F)c(=O)c(C(=O)O)cn4C3CC3)CC2)cc1OC,> 128 µg/mL

# System: Klebsiella pneumoniae
# Assay: Antibacterial activity against extended spectrum beta-lactamases producing Klebsiella pneumoniae 10-1 after 18 to 24 hrs by NCCLS method
# Assay type: functional
# Outline: as §1
row,SMILES,MIC
1,COc1cc(Br)c(CN2CCN(c3cc4c(cc3F)c(=O)c(C(=O)O)cn4C3CC3)CC2)cc1OC,> 128 µg/mL

# System: Pseudomonas aeruginosa
# Assay: Antibacterial activity against Pseudomonas aeruginosa 10-18 after 18 to 24 hrs by NCCLS method
# Assay type: functional
# Outline: as §1
row,SMILES,MIC
1,COc1cc(Br)c(CN2CCN(c3cc4c(cc3F)c(=O)c(C(=O)O)cn4C3CC3)CC2)cc1OC,8 µg/mL

# System: Escherichia coli
# Assay: Antibacterial activity against extended spectrum beta-lactamases producing Escherichia coli 10-2 after 18 to 24 hrs by NCCLS method
# Assay type: functional
# Outline: as §1
row,SMILES,MIC
1,COc1cc(Br)c(CN2CCN(c3cc4c(cc3F)c(=O)c(C(=O)O)cn4C3CC3)CC2)cc1OC,> 128 µg/mL

# System: Staphylococcus aureus
# Assay: Antibacterial activity against methicillin-sensitive Staphylococcus aureus 10-11 after 18 to 24 hrs by NCCLS method
# Assay type: functional
# Outline: as §1
row,SMILES,MIC
1,COc1cc(Br)c(CN2CCN(c3cc4c(cc3F)c(=O)c(C(=O)O)cn4C3CC3)CC2)cc1OC,4 µg/mL

# System: Pseudomonas aeruginosa
# Assay: Antibacterial activity against Pseudomonas aeruginosa 10-5 after 18 to 24 hrs by NCCLS method
# Assay type: functional
# Outline: as §1
row,SMILES,MIC
1,COc1cc(Br)c(CN2CCN(c3cc4c(cc3F)c(=O)c(C(=O)O)cn4C3CC3)CC2)cc1OC,8 µg/mL

# System: Mycobacterium tuberculosis
# Assay: Antimycobacterial activity against Mycobacterium tuberculosis H37Rv ATCC 27294 by microplate alamar blue assay
# Assay type: functional
# Outline: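 Microplate Alamar Blue fluorescence assay on strain H37Rv ATCC 27294. MIC was the lowest concentration cutting fluorescence by ≥90% against the mean of replicate bacterium-only controls.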
row,SMILES,MIC
1,COc1cc(Br)c(CN2CCN(c3cc4c(cc3F)c(=O)c(C(=O)O)cn4C3CC3)CC2)cc1OC,> 32 µg/mL

# System: Staphylococcus epidermidis
# Assay: Antibacterial activity against methicillin-sensitive Staphylococcus epidermidis 10-11 after 18 to 24 hrs by NCCLS method
# Assay type: functional
# Outline: as §1
row,SMILES,MIC
1,COc1cc(Br)c(CN2CCN(c3cc4c(cc3F)c(=O)c(C(=O)O)cn4C3CC3)CC2)cc1OC,8 µg/mL

# System: Enterococcus faecalis
# Assay: Antibacterial activity against Enterococcus faecalis 10-6 after 18 to 24 hrs by NCCLS method
# Assay type: functional
# Outline: as §1
row,SMILES,MIC
1,COc1cc(Br)c(CN2CCN(c3cc4c(cc3F)c(=O)c(C(=O)O)cn4C3CC3)CC2)cc1OC,> 128 µg/mL

# System: Escherichia coli
# Assay: Antibacterial activity against extended spectrum beta-lactamases producing Escherichia coli 10-3 after 18 to 24 hrs by NCCLS method
# Assay type: functional
# Outline: as §1
row,SMILES,MIC
1,COc1cc(Br)c(CN2CCN(c3cc4c(cc3F)c(=O)c(C(=O)O)cn4C3CC3)CC2)cc1OC,> 128 µg/mL

# System: Staphylococcus aureus
# Assay: Antibacterial activity against methicillin-sensitive Staphylococcus aureus 10-14 after 18 to 24 hrs by NCCLS method
# Assay type: functional
# Outline: as §1
row,SMILES,MIC
1,COc1cc(Br)c(CN2CCN(c3cc4c(cc3F)c(=O)c(C(=O)O)cn4C3CC3)CC2)cc1OC,4 µg/mL

# System: Escherichia coli
# Assay: Antibacterial activity against extended spectrum beta-lactamases producing Escherichia coli 10-4 after 18 to 24 hrs by NCCLS method
# Assay type: functional
# Outline: as §1
row,SMILES,MIC
1,COc1cc(Br)c(CN2CCN(c3cc4c(cc3F)c(=O)c(C(=O)O)cn4C3CC3)CC2)cc1OC,> 128 µg/mL

# System: Staphylococcus epidermidis
# Assay: Antibacterial activity against methicillin-resistant Staphylococcus epidermidis 10-10 after 18 to 24 hrs by NCCLS method
# Assay type: functional
# Outline: (§2)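 Incubated at 35 °C for 18–24 h under NCCLS (M100-S11) standards. MIC was read as the lowest concentration giving complete inhibition of visible bacterial growth.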
row,SMILES,MIC
1,COc1cc(Br)c(CN2CCN(c3cc4c(cc3F)c(=O)c(C(=O)O)cn4C3CC3)CC2)cc1OC,> 128 µg/mL

# System: Staphylococcus epidermidis
# Assay: Antibacterial activity against methicillin-resistant Staphylococcus epidermidis 10-13 after 18 to 24 hrs by NCCLS method
# Assay type: functional
# Outline: as §2
row,SMILES,MIC
1,COc1cc(Br)c(CN2CCN(c3cc4c(cc3F)c(=O)c(C(=O)O)cn4C3CC3)CC2)cc1OC,32 µg/mL

# System: Klebsiella pneumoniae
# Assay: Antibacterial activity against extended spectrum beta-lactamases producing Klebsiella pneumoniae 10-2 after 18 to 24 hrs by NCCLS method
# Assay type: functional
# Outline: as §1
row,SMILES,MIC
1,COc1cc(Br)c(CN2CCN(c3cc4c(cc3F)c(=O)c(C(=O)O)cn4C3CC3)CC2)cc1OC,> 128 µg/mL

# System: Staphylococcus aureus
# Assay: Antibacterial activity against methicillin-resistant Staphylococcus aureus 10-11 after 18 to 24 hrs by NCCLS method
# Assay type: functional
# Outline: as §2
row,SMILES,MIC
1,COc1cc(Br)c(CN2CCN(c3cc4c(cc3F)c(=O)c(C(=O)O)cn4C3CC3)CC2)cc1OC,32 µg/mL

# System: Klebsiella pneumoniae
# Assay: Antibacterial activity against Klebsiella pneumoniae 10-3 after 18 to 24 hrs by NCCLS method
# Assay type: functional
# Outline: as §1
row,SMILES,MIC
1,COc1cc(Br)c(CN2CCN(c3cc4c(cc3F)c(=O)c(C(=O)O)cn4C3CC3)CC2)cc1OC,8 µg/mL

# System: Pseudomonas aeruginosa
# Assay: Antibacterial activity against Pseudomonas aeruginosa 10-20 after 18 to 24 hrs by NCCLS method
# Assay type: functional
# Outline: as §1
row,SMILES,MIC
1,COc1cc(Br)c(CN2CCN(c3cc4c(cc3F)c(=O)c(C(=O)O)cn4C3CC3)CC2)cc1OC,16 µg/mL

# System: Pseudomonas aeruginosa
# Assay: Antibacterial activity against Pseudomonas aeruginosa 10-15 after 18 to 24 hrs by NCCLS method
# Assay type: functional
# Outline: as §1
row,SMILES,MIC
1,COc1cc(Br)c(CN2CCN(c3cc4c(cc3F)c(=O)c(C(=O)O)cn4C3CC3)CC2)cc1OC,16 µg/mL

# System: Staphylococcus epidermidis
# Assay: Antibacterial activity against methicillin-sensitive Staphylococcus epidermidis 10-15 after 18 to 24 hrs by NCCLS method
# Assay type: functional
# Outline: as §2
row,SMILES,MIC
1,COc1cc(Br)c(CN2CCN(c3cc4c(cc3F)c(=O)c(C(=O)O)cn4C3CC3)CC2)cc1OC,> 128 µg/mL

# System: Pseudomonas aeruginosa
# Assay: Antibacterial activity against Pseudomonas aeruginosa 10-12 after 18 to 24 hrs by NCCLS method
# Assay type: functional
# Outline: as §1
row,SMILES,MIC
1,COc1cc(Br)c(CN2CCN(c3cc4c(cc3F)c(=O)c(C(=O)O)cn4C3CC3)CC2)cc1OC,8 µg/mL

# System: Escherichia coli
# Assay: Antibacterial activity against Escherichia coli 10-3 after 18 to 24 hrs by NCCLS method
# Assay type: functional
# Outline: as §1
row,SMILES,MIC
1,COc1cc(Br)c(CN2CCN(c3cc4c(cc3F)c(=O)c(C(=O)O)cn4C3CC3)CC2)cc1OC,> 128 µg/mL

# System: Klebsiella pneumoniae
# Assay: Antibacterial activity against Klebsiella pneumoniae 10-4 after 18 to 24 hrs by NCCLS method
# Assay type: functional
# Outline: as §1
row,SMILES,MIC
1,COc1cc(Br)c(CN2CCN(c3cc4c(cc3F)c(=O)c(C(=O)O)cn4C3CC3)CC2)cc1OC,> 128 µg/mL

# System: Staphylococcus aureus
# Assay: Antibacterial activity against methicillin-resistant Staphylococcus aureus 10-13 after 18 to 24 hrs by NCCLS method
# Assay type: functional
# Outline: as §2
row,SMILES,MIC
1,COc1cc(Br)c(CN2CCN(c3cc4c(cc3F)c(=O)c(C(=O)O)cn4C3CC3)CC2)cc1OC,32 µg/mL

# System: Staphylococcus aureus
# Assay: Antibacterial activity against methicillin-sensitive Staphylococcus aureus 10-13 after 18 to 24 hrs by NCCLS method
# Assay type: functional
# Outline: as §1
row,SMILES,MIC
1,COc1cc(Br)c(CN2CCN(c3cc4c(cc3F)c(=O)c(C(=O)O)cn4C3CC3)CC2)cc1OC,4 µg/mL

# System: Escherichia coli
# Assay: Antibacterial activity against Escherichia coli 10-1 after 18 to 24 hrs by NCCLS method
# Assay type: functional
# Outline: as §1
row,SMILES,MIC
1,COc1cc(Br)c(CN2CCN(c3cc4c(cc3F)c(=O)c(C(=O)O)cn4C3CC3)CC2)cc1OC,> 128 µg/mL

# System: Klebsiella pneumoniae
# Assay: Antibacterial activity against extended spectrum beta-lactamases producing Klebsiella pneumoniae 10-3 after 18 to 24 hrs by NCCLS method
# Assay type: functional
# Outline: as §1
row,SMILES,MIC
1,COc1cc(Br)c(CN2CCN(c3cc4c(cc3F)c(=O)c(C(=O)O)cn4C3CC3)CC2)cc1OC,> 128 µg/mL

# System: Enterococcus faecalis
# Assay: Antibacterial activity against Enterococcus faecalis 10-5 after 18 to 24 hrs by NCCLS method
# Assay type: functional
# Outline: as §1
row,SMILES,MIC
1,COc1cc(Br)c(CN2CCN(c3cc4c(cc3F)c(=O)c(C(=O)O)cn4C3CC3)CC2)cc1OC,> 128 µg/mL

# System: Klebsiella pneumoniae
# Assay: Antibacterial activity against Klebsiella pneumoniae 10-2 after 18 to 24 hrs by NCCLS method
# Assay type: functional
# Outline: as §1
row,SMILES,MIC
1,COc1cc(Br)c(CN2CCN(c3cc4c(cc3F)c(=O)c(C(=O)O)cn4C3CC3)CC2)cc1OC,> 128 µg/mL

# System: Staphylococcus aureus
# Assay: Antibacterial activity against methicillin-resistant Staphylococcus aureus 10-15 after 18 to 24 hrs by NCCLS method
# Assay type: functional
# Outline: as §2
row,SMILES,MIC
1,COc1cc(Br)c(CN2CCN(c3cc4c(cc3F)c(=O)c(C(=O)O)cn4C3CC3)CC2)cc1OC,32 µg/mL

# System: Staphylococcus aureus
# Assay: Antibacterial activity against Staphylococcus aureus ATCC 2592 after 18 to 24 hrs by NCCLS method
# Assay type: functional
# Outline: as §1
row,SMILES,MIC
1,COc1cc(Br)c(CN2CCN(c3cc4c(cc3F)c(=O)c(C(=O)O)cn4C3CC3)CC2)cc1OC,2 µg/mL

# System: Escherichia coli
# Assay: Antibacterial activity against Escherichia coli ATCC 25922 after 18 to 24 hrs by NCCLS method
# Assay type: functional
# Outline: as §1
row,SMILES,MIC
1,COc1cc(Br)c(CN2CCN(c3cc4c(cc3F)c(=O)c(C(=O)O)cn4C3CC3)CC2)cc1OC,0.25 µg/mL

# System: Enterococcus faecium
# Assay: Antibacterial activity against Enterococcus faecium 10-9 after 18 to 24 hrs by NCCLS method
# Assay type: functional
# Outline: as §1
row,SMILES,MIC
1,COc1cc(Br)c(CN2CCN(c3cc4c(cc3F)c(=O)c(C(=O)O)cn4C3CC3)CC2)cc1OC,> 128 µg/mL

# System: Pseudomonas aeruginosa
# Assay: Antibacterial activity against Pseudomonas aeruginosa 10-9 after 18 to 24 hrs by NCCLS method
# Assay type: functional
# Outline: as §1
row,SMILES,MIC
1,COc1cc(Br)c(CN2CCN(c3cc4c(cc3F)c(=O)c(C(=O)O)cn4C3CC3)CC2)cc1OC,8 µg/mL

# System: Streptococcus pneumoniae
# Assay: Antibacterial activity against Streptococcus pneumoniae 10-6 after 18 to 24 hrs by NCCLS method
# Assay type: functional
# Outline: as §1
row,SMILES,MIC
1,COc1cc(Br)c(CN2CCN(c3cc4c(cc3F)c(=O)c(C(=O)O)cn4C3CC3)CC2)cc1OC,> 128 µg/mL

# System: Streptococcus pneumoniae
# Assay: Antibacterial activity against Streptococcus pneumoniae 10-1 after 18 to 24 hrs by NCCLS method
# Assay type: functional
# Outline: as §1
row,SMILES,MIC
1,COc1cc(Br)c(CN2CCN(c3cc4c(cc3F)c(=O)c(C(=O)O)cn4C3CC3)CC2)cc1OC,8 µg/mL

# System: Enterococcus faecium
# Assay: Antibacterial activity against Enterococcus faecium 10-6 after 18 to 24 hrs by NCCLS method
# Assay type: functional
# Outline: as §1
row,SMILES,MIC
1,COc1cc(Br)c(CN2CCN(c3cc4c(cc3F)c(=O)c(C(=O)O)cn4C3CC3)CC2)cc1OC,8 µg/mL
